Experimental data from ChEMBL document CHEMBL1123507, “Antipicornavirus activity of substituted phenoxybenzenes and phenoxypyridines” (J Med Chem, 1986).
Values after ≈ are worked out from the molar mass of the structure shown.

Columns and labels:
[1] = tested on: Enterovirus; assay: Lowest concentration to reduce viral effect by 50% or more against Rhinovirus (RV)-1A; format: functional
How it was run: (§1)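 HeLa monolayers were seeded at (1.0-1.3) × 10^5 cells/well, grown 24 h at 36 °C in 5% CO2 to 60–75% cover, then refed with maintenance medium (1-2% heat-inactivated FCS) containing two-fold serial compound dilutions made from a 200 μg/mL stock in Me2SO/medium, with final Me2SO ≤0.1%. Cells were challenged with 10-100 TCID50 virus, and CPE was read microscopically at 48 and 72 h. MIC50 was the lowest concentration giving ≥50% CPE reduction versus virus control. Cytotoxicity was the lowest concentration causing cell death, a growth change or a morphology change in uninfected cultures.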

[2] = tested on: HeLa; assay: Cytotoxicity concentration in HeLa cells; format: cell-based; conditions: human; how it was run: as §1
[3] = tested on: Coxsackievirus; assay: Lowest concentration to reduce viral effect by 50% or more against coxsackie virus A21; format: functional; how it was run: as §1
[4] = tested on: Enterovirus; assay: Lowest concentration to reduce viral effect by 50% or more against Rhinovirus (RV)-2; format: functional; how it was run: as §1
[5] = tested on: Enterovirus; assay: Ratio of the MIC50 of 6-(4-Nitro-phenoxy)-nicotinonitrile compared to compound obtained in the same test for Rhinovirus (RV)-2; format: functional
How it was run: (§2)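 Relative activity was calculated as the MIC50 of the positive control 5-cyano-2-(4-nitrophenoxy)pyridine divided by the MIC50 of the test compound. Both were measured in parallel in the same HeLa CPE test (48/72 h microscopic reading) against RV-1A, RV-2 or coxsackievirus A21.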

[6] = tested on: Coxsackievirus; assay: Ratio of the MIC50 of 6-(4-Nitro-phenoxy)-nicotinonitrile compared to compound obtained in the same test for coxsackie A21; format: functional; how it was run: as §2
[7] = tested on: Enterovirus; assay: Ratio of the MIC50 of 6-(4-Nitro-phenoxy)-nicotinonitrile compared to compound obtained in the same test for Rhinovirus (RV)-1A; format: functional; how it was run: as §2

SMILES | MIC50 [1] [µM] | Toxicity [2] [µM] | MIC50 [3] [µM] | MIC50 [4] [µM] | Relative activity [5] | Relative activity [6] | Relative activity [7]
COc1ccccc1Oc1ccc([N+](=O)[O-])cc1C#N | 9.2 (≈ 2.49 µg/mL) | 18.5 | 18.5 (≈ 5 µg/mL) | 9.2 (≈ 2.49 µg/mL) |  |  | 
N#Cc1cc(Oc2ccc(Cl)c(Cl)c2)ccc1[N+](=O)[O-] |  | 162 | 16.2 (≈ 5.01 µg/mL) | 16.2 (≈ 5.01 µg/mL) | 1.2 | 1.2 | 
CC(=O)c1ccc(Oc2ccc(C#N)cn2)cc1 | 210 (≈ 50 µg/mL) | 420 | 53 (≈ 12.6 µg/mL) |  |  | 0.02 | 
N#Cc1cc(Cl)ccc1Oc1ccc(Cl)c(Cl)c1 | > 334 | > 334 | 1 (≈ 0.299 µg/mL) | > 334 |  | 5.2 | 
COc1ccc(Oc2ccc([N+](=O)[O-])cc2C#N)cc1OC | > 167 | > 167 | 10.3 (≈ 3.09 µg/mL) | 20.7 (≈ 6.22 µg/mL) | 0.63 | 1.3 | 
Clc1ccc(Oc2ccc(Cl)c(Cl)c2)cc1 | 22.8 (≈ 6.24 µg/mL) | 91 | 9.1 (≈ 2.49 µg/mL) | 45.6 (≈ 12.5 µg/mL) |  | 1.4 | 2.3
CS(=O)(=O)c1ccc(Oc2ccccc2Cl)cc1 | 88 (≈ 24.9 µg/mL) | 88 | 11 (≈ 3.11 µg/mL) | 44.2 (≈ 12.5 µg/mL) |  | 1.2 | 
N#Cc1ccc(Oc2ccccc2)nc1 | 64 (≈ 12.6 µg/mL) | 676 | 64 (≈ 12.6 µg/mL) |  |  | 0.81 | 0.4
CS(=O)(=O)c1ccc(Oc2ccc([N+](=O)[O-])cc2C#N)cc1 | > 314 | > 314 | 2 (≈ 0.637 µg/mL) | 39.3 (≈ 12.5 µg/mL) | 1.3 | 2.6 | 
O=S(=O)(c1ccc(Oc2ccc(Cl)c(Cl)c2)cc1)C(F)(F)F | 33.7 (≈ 12.5 µg/mL) | > 135 |  | 16.8 (≈ 6.24 µg/mL) | 1.5 |  | 0.39
CC(=O)c1ccc(Oc2ccc(S(C)(=O)=O)cc2)cc1 | 86.2 (≈ 25 µg/mL) | 172 | 17.2 (≈ 4.99 µg/mL) | 8.6 (≈ 2.5 µg/mL) | 3 | 0.769 | 
CS(=O)(=O)c1ccc(Oc2cccc(Cl)c2)cc1 |  | 88 | 22.1 (≈ 6.25 µg/mL) | 22.1 (≈ 6.25 µg/mL) | 1.2 | 0.59 | 
N#Cc1cc(N)ccc1Oc1ccc(Cl)c(Cl)c1 | 4.5 (≈ 1.26 µg/mL) | 9 | 2.2 (≈ 0.614 µg/mL) | 9 (≈ 2.51 µg/mL) |  | 11.8 | 
CS(=O)(=O)c1ccc(Oc2ccc(Cl)c(Cl)c2)c(N)c1 | 15 (≈ 4.98 µg/mL) | 19 | 18.7 (≈ 6.21 µg/mL) | 18.7 (≈ 6.21 µg/mL) |  |  | 
O=S(=O)(O)c1ccc(Oc2ccc(Cl)c(Cl)c2)nc1 | 20 (≈ 6.4 µg/mL) | 312 | 312 (≈ 99.9 µg/mL) | > 312 |  |  | 1.3
CS(=O)(=O)c1ccnc(Oc2ccc(Cl)c(Cl)c2)c1 | 79 (≈ 25.1 µg/mL) | 157 | 5 (≈ 1.59 µg/mL) | 79 (≈ 25.1 µg/mL) |  | 10.4 | 
CS(=O)(=O)c1ccc(Oc2ccc(Cl)c(Cl)c2)c([N+](=O)[O-])c1 | > 267 | > 267 | > 267 | 16.7 (≈ 6.05 µg/mL) | 3.1 |  | 
C[S+]([O-])c1ccc(Oc2ccc(Cl)c(Cl)c2)nc1 (configuration not stated) | 2 (≈ 0.604 µg/mL) | 83 | 83 (≈ 25.1 µg/mL) | 4 (≈ 1.21 µg/mL) | 3.3 |  | 6.5
